The source made the active and inactive calls. No cut-off for these calls is given here.
How the values were obtained:
PC-3 = experiment: Cytotoxicity against human PC3 cells after 48 hrs assessed as inhibition of cell growth at 10 uM after 48 hrs by SRB assay relative to control; format: functional; settings: PC-3, 48 h, read-out: GI
Summary of the method: (§1)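 SRB protein assay in DMEM with 10% FBS at 37 °C, 5% CO2, 100% relative humidity. Cells seeded in 96-well plates, incubated 24 h, then exposed to drug at 10 µM for 48 h and processed per standard protocol. Absorbance read at 560 nm; growth percentage calculated for test wells relative to control wells.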

IMR-32 = experiment: Cytotoxicity against human IMR32 cells after 48 hrs assessed as inhibition of cell growth at 10 uM after 48 hrs by SRB assay relative to control; format: functional; settings: for inhibition of growth at 10 µM: IMR-32, 48 h, read-out: GI; summary of the method: as §1
COLO 205 = experiment: Cytotoxicity against human COLO205 cells after 48 hrs assessed as inhibition of cell growth at 10 uM after 48 hrs by SRB assay relative to control; format: functional; settings: COLO 205, 48 h, read-out: GI; summary of the method: as §1
A549 = experiment: Cytotoxicity against human A549 cells assessed as inhibition of cell growth at 10 uM after 48 hrs by SRB assay relative to control; format: functional; settings: for inhibition of growth at 10 µM: A549, 48 h, read-out: GI; summary of the method: as §1
HEp-2 = experiment: Cytotoxicity against human Hep2 cells after 48 hrs assessed as inhibition of cell growth at 10 uM after 48 hrs by SRB assay relative to control; format: functional; settings: for inhibition of growth at 10 µM: HEp-2, 48 h, read-out: GI; summary of the method: as §1
MCF7 [1] = experiment: Cytotoxicity against human MCF7 cells after 48 hrs assessed as inhibition of cell growth at 10 uM after 48 hrs by SRB assay relative to control; format: functional; settings: MCF7, 48 h, read-out: GI; summary of the method: as §1
THP-1 = experiment: Cytotoxicity against human THP1 cells after 48 hrs assessed as inhibition of cell growth at 10 uM after 48 hrs by SRB assay relative to control; format: functional; settings: THP-1, 48 h, read-out: GI; summary of the method: as §1
MCF7 [2] = experiment: Cell cycle arrest in human MCF7 cells assessed as accumulation at G1 phase at 4 uM after 24 hrs by FACS analysis (reference value: 58.33%); format: functional
MCF7 [3] = experiment: Cell cycle arrest in human MCF7 cells assessed as accumulation at G2/M phase at 4 uM after 24 hrs by FACS analysis (reference value: 34.88%); format: functional
MCF7 [4] = experiment: Cell cycle arrest in human MCF7 cells assessed as accumulation at S phase at 4 uM after 24 hrs by FACS analysis (reference value: 6.79%); format: functional
MCF7 [5] = experiment: Inhibition of microtubule organization in human MCF7 cells at 4 uM after 24 hrs by immunofluorescence analysis; format: cell-based
Summary of the method: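 MCF-7 cells were grown in DMEM with 10% fetal calf serum and penicillin/streptomycin at 37 °C and 5% CO2. Cells on cover slips were treated for 24 h, then fixed in 4% paraformaldehyde for 20 min. They were permeabilised with 0.2% Triton X-100, held in methanol at 4 °C overnight and blocked with 1% BSA. Staining used anti-α-tubulin (1:100, 2 h RT), FITC secondary and a DAPI/PI mount, with confocal imaging.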

| Structure (SMILES) | inhibition of growth at 10 µM (PC-3) [%] | inhibition of growth at 10 µM (IMR-32) [%] | inhibition of growth at 10 µM (COLO 205) [%] | inhibition of growth at 10 µM (A549) [%] | growth inhibition (GI) (HEp-2) | inhibition of growth at 10 µM (MCF7 [1]) [%] | inhibition of growth at 10 µM (THP-1) [%] | growth inhibition (GI) (IMR-32) | Activity (MCF7 [2]) [%] | Activity (MCF7 [3]) [%] | Activity (MCF7 [4]) [%] | inhibition of growth at 10 µM (HEp-2) [%] | growth inhibition (GI) (A549) | inhibition (MCF7 [5]) |
| --- | --- | --- | --- | --- | --- | --- | --- | --- | --- | --- | --- | --- | --- | --- |
| COc1ccc(/C=C\c2cc(OC)c(OC)c(OC)c2)cc1OCC(=O)Nc1nc2ccc([N+](=O)[O-])cc2s1 | 47 | 88 | 46 | 50 | inactive | 69 | 80 |  |  |  |  |  |  |  |
| COc1ccc(/C=C\c2cc(OC)c(OC)c(OC)c2)cc1OCC(=O)Nc1nc2ccc(C)cc2s1 | 22 |  | 33 | 37 |  | 57 | 27 | inactive | 41.7 | 42.82 | 15.53 | 44 |  |  |
| COc1ccc(/C=C\c2cc(OC)c(OC)c(OC)c2)cc1OCC(=O)Nc1ccc2ncsc2c1 | 58 | 46 | 11 |  |  | 19 | 41 |  |  |  |  | 20 | inactive |  |
| COc1ccc(/C=C\c2cc(OC)c(OC)c(OC)c2)cc1OCC(=O)Nc1nc2c(C)cccc2s1 | 24 | 34 | 24 |  | inactive | 29 | 19 |  | 68.06 | 28.48 | 3.46 |  | inactive |  |
| COc1ccc(/C=C\c2cc(OC)c(OC)c(OC)c2)cc1OCC(=O)Nc1nc2ccc(Cl)cc2s1 | 41 | 51 | 17 |  |  | 21 | 70 |  |  |  |  | 47 | inactive |  |
| COC(=O)Nc1nc2cc(C(=O)c3cccs3)ccc2[nH]1 |  |  |  |  |  |  |  |  |  |  |  |  |  | Active |
| CCOc1ccc2nc(NC(=O)COc3cc(/C=C\c4cc(OC)c(OC)c(OC)c4)ccc3OC)sc2c1 | 37 | 54 | 45 | 27 |  | 35 | 37 |  | 48.43 | 37.67 | 13.91 | 49 |  |  |
| COc1cccc2c1C(=O)c1c(O)c3c(c(O)c1C2=O)C[C@@](O)(C(=O)CO)C[C@@H]3O[C@H]1C[C@H](N)[C@H](O)[C@H](C)O1 [DOXORUBICIN] | 75 | 73 | 26 | 52 |  | 45 | 83 |  |  |  |  | 56 |  |  |
| COc1ccc(/C=C\c2cc(OC)c(OC)c(OC)c2)cc1OCC(=O)Nc1nc2cc(C)c(C)cc2s1 | 36 | 55 | 51 | 41 |  | 68 | 76 |  | 80.59 | 16.37 | 3.04 | 23 |  |  |
